Assay results as given in ChEMBL document CHEMBL1124774, “Synthesis and biological activity of some derivatives of rifamycin P” (1990).
Values after ≈ are worked out from the molar mass of the structure shown.

How the values were obtained:
Haemophilus influenzae = test: In vitro antibacterial activity of compound against Haemophilus influenzae ATCC 19418; type: functional
Klebsiella pneumoniae = test: In vitro antibacterial activity of compound against Klebsiella pneumoniae ISM; type: functional
[1] = tested on: Staphylococcus epidermidis; test: In vitro antibacterial activity of compound against Staphylococcus epidermidis ATCC 12228; type: functional
Outline: (§1)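 Twofold microdilution MIC in Iso-Sensitest broth over 128-0.0001 µg/mL. Inoculum was 10^4 cfu/mL, with incubation at 37 °C for 18-24 h.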

Escherichia coli = test: In vitro antibacterial activity of compound against Escherichia coli SKF 12140; type: functional
Enterococcus faecalis = test: In vitro antibacterial activity of compound against Streptococcus faecalis ATCC 7080.; type: functional; outline: as §1
Proteus vulgaris = test: In vitro antibacterial activity of compound against Proteus vulgaris X19H ATCC 881; type: functional
Neisseria gonorrhoeae = test: In vitro antibacterial activity of compound against Neisseria gonorrhoeae ISM 68/126; type: functional
Staphylococcus aureus [2] = test: In vitro antibacterial activity of compound against Staphylococcus aureus Tour L 165; type: functional; outline: as §1
Pseudomonas aeruginosa = test: In vitro antibacterial activity of compound against Pseudomonas aeruginosa ATCC 10145; type: functional; outline: as §1
Streptococcus pneumoniae = test: In vitro antibacterial activity of compound against Streptococcus pneumoniae UC 41; type: functional
Outline: (§2)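 Streptococcal MICs were run by twofold microdilution in Todd-Hewitt broth over 128-0.0001 µg/mL. Inoculum was 10^4 cfu/mL, with incubation at 37 °C for 18-24 h.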

[3] = tested on: Mycobacterium tuberculosis; test: In vitro antibacterial activity of compound against Mycobacterium tuberculosis H37Rv ATCC 9660; type: functional
Streptococcus pyogenes [4] = test: In vitro antibacterial activity of compound against Streptococcus pyogenes C 203 SKF 13400; type: functional; outline: as §2
Mycobacterium avium [5] = test: 50% inhibition of the 20 Mycobacterium (MAC) avium complex clinical isolates; type: functional
Outline: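 Agar-dilution MICs, 2-fold dilutions over 128-0.0001 μg/mL, on Middlebrook 7H10 agar with 2% glycerol and 10% OADC. Organisms from Loevenstein-Jensen slants were grown in 7H9 broth with 0.5% Tween and 10% OADC, adjusted to McFarland no. 1, and spotted with a multipoint inoculator. Plates were sealed and incubated at 22, 30 or 37 °C for 4-20 days depending on strain.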

Mycobacterium avium [6] = test: Minimum inhibitory concentration of compound against 20 Mycobacterium avium complex (MAC) clinical isolates
Mycobacterium avium [7] = test: 90% inhibition of the 20 Mycobacterium avium complex (MAC) clinical isolates
Streptococcus pyogenes [8] = test: Inhibitory concentration of compound against Streptococcus pyogenus septicemia in the mouse, administarted in OS route; type: functional
Outline: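 Male and female CD1 mice (18-22 g) were infected ip with S. pyogenes C203, with the challenge set so untreated mice died within 48 h. Groups of five received a single treatment immediately after infection. ED50 was calculated from the percentage surviving at each dose on day 10.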

Streptococcus pyogenes [9] = test: Minimum inhibitory concentration of compound against Streptococcus pyogenus septicemia in the mouse; type: functional
Staphylococcus aureus [10] = test: Activity in the murine model (subcutaneous route) of Staphylococcus aureus tour septicemia; type: functional; details: sc
Outline: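 Male and female CD1 mice (18-22 g) were infected ip with S. aureus Tour. The challenge was set so untreated mice died within 48 h. Groups were five mice, dosed once daily for 3 days starting immediately after infection. ED50 was calculated on day 10 from the percentage surviving at each dose.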

`COc1ccc(N2CCN(c3nc4c(s3)c3c(O)c5c(O)c(C)c6c(c54)C(=O)C(C)(O/C=C/C(OC)C(C)C(OC(C)=O)C(C)C(O)C(C)C(O)C(C)/C=C/C=C(/C)C(=O)N3)O6)CC2)cc1` (stereo not given) showed an MIC (Haemophilus influenzae) of 0.125 µg/mL (≈ 0.135 µM), an MIC (Klebsiella pneumoniae) greater than 128 µg/mL and an MIC [1] of 0.063 µg/mL (≈ 0.0678 µM). It also gave an MIC (Escherichia coli) of 8 µg/mL (≈ 8.61 µM), an MIC (Enterococcus faecalis) of 4 µg/mL (≈ 4.31 µM) and an MIC (Proteus vulgaris) of 64 µg/mL (≈ 68.9 µM). For the same compound, the MIC (Neisseria gonorrhoeae) was 0.125 µg/mL (≈ 0.135 µM), the MIC (Staphylococcus aureus [2]) was 0.063 µg/mL (≈ 0.0678 µM) and the MIC (Pseudomonas aeruginosa) was 128 µg/mL (≈ 138 µM). The MIC (Streptococcus pneumoniae) was 0.063 µg/mL (≈ 0.0678 µM), the MIC [3] was 0.25 µg/mL (≈ 0.269 µM) and the MIC (Streptococcus pyogenes [4]) was 0.125 µg/mL (≈ 0.135 µM).

Work on `COC1/C=C/OC2(C)Oc3c(C)c(O)c4c(O)c(c5scnc5c4c3C2=O)NC(=O)/C(C)=C\C=C\C(C)C(O)C(C)C(O)C(C)C(O)C1C` (stereo not given) yielded an MIC (Haemophilus influenzae) of 0.125 µg/mL (≈ 0.179 µM), an MIC (Klebsiella pneumoniae) of 16 µg/mL (≈ 23 µM) and an MIC [1] of 0.008 µg/mL (≈ 0.0115 µM). The MIC (Escherichia coli) was 16 µg/mL (≈ 23 µM), the MIC (Enterococcus faecalis) was 4 µg/mL (≈ 5.74 µM) and the MIC (Proteus vulgaris) was 4 µg/mL (≈ 5.74 µM). For the same compound, the MIC (Neisseria gonorrhoeae) was 0.125 µg/mL (≈ 0.179 µM), the MIC (Staphylococcus aureus [2]) was 0.032 µg/mL (≈ 0.0459 µM) and the MIC (Pseudomonas aeruginosa) was 8 µg/mL (≈ 11.5 µM). For the same compound, the MIC (Streptococcus pneumoniae) was 0.125 µg/mL (≈ 0.179 µM), the MIC [3] was 0.5 µg/mL (≈ 0.718 µM) and the MIC (Streptococcus pyogenes [4]) was 0.125 µg/mL (≈ 0.179 µM).

`COC1/C=C/OC2(C)Oc3c(C)c(O)c4c(O)c(c5sc(N6CCN(Cc7ccccc7)CC6)nc5c4c3C2=O)NC(=O)/C(C)=C\C=C\C(C)C(O)C(C)C(O)C(C)C(OC(C)=O)C1C` (stereo not given) gave an MIC (Haemophilus influenzae) of 0.125 µg/mL (≈ 0.137 µM), an MIC (Klebsiella pneumoniae) of 64 µg/mL (≈ 70.1 µM) and an MIC [1] of 0.063 µg/mL (≈ 0.069 µM). For the same compound, the MIC (Escherichia coli) was 32 µg/mL (≈ 35 µM), the MIC (Enterococcus faecalis) was 1 µg/mL (≈ 1.1 µM) and the MIC (Proteus vulgaris) was 32 µg/mL (≈ 35 µM). For the same compound, the MIC (Neisseria gonorrhoeae) was 0.125 µg/mL (≈ 0.137 µM), the MIC (Staphylococcus aureus [2]) was 0.008 µg/mL (≈ 0.00876 µM) and the MIC (Pseudomonas aeruginosa) was 16 µg/mL (≈ 17.5 µM). For the same compound, the MIC (Streptococcus pneumoniae) was 0.063 µg/mL (≈ 0.069 µM), the MIC [3] was 0.125 µg/mL (≈ 0.137 µM) and the MIC (Streptococcus pyogenes [4]) was 0.063 µg/mL (≈ 0.069 µM).

`COC1/C=C/OC2(C)Oc3c(C)c(O)c4c(O)c(c5sc(N6CCN(C)CC6)nc5c4c3C2=O)NC(=O)/C(C)=C\C=C\C(C)C(O)C(C)C(O)C(C)C(OC(C)=O)C1C` (stereo not given) showed an MIC (Haemophilus influenzae) of 0.5 µg/mL (≈ 0.597 µM), an MIC (Klebsiella pneumoniae) of 16 µg/mL (≈ 19.1 µM) and an MIC50 (Mycobacterium avium [5]) of 64 µg/mL (≈ 76.5 µM). It also gave an MIC [1] of 0.063 µg/mL (≈ 0.0753 µM), an MIC (Mycobacterium avium [6]) of 16 µg/mL (≈ 19.1 µM) and an MIC (Escherichia coli) of 2 µg/mL (≈ 2.39 µM). The MIC (Enterococcus faecalis) was 0.032 µg/mL (≈ 0.0382 µM), the MIC (Proteus vulgaris) was 32 µg/mL (≈ 38.2 µM) and the MIC90 (Mycobacterium avium [7]) was 64 µg/mL (≈ 76.5 µM). For the same compound, the MIC (Neisseria gonorrhoeae) was 16 µg/mL (≈ 19.1 µM), the MIC (Staphylococcus aureus [2]) was 0.004 µg/mL (≈ 0.00478 µM) and the MIC (Pseudomonas aeruginosa) was 8 µg/mL (≈ 9.56 µM). The MIC (Streptococcus pneumoniae) was 0.125 µg/mL (≈ 0.149 µM), the MIC [3] was 2 µg/mL (≈ 2.39 µM) and the MIC (Streptococcus pyogenes [4]) was 0.032 µg/mL (≈ 0.0382 µM).

For `COC1/C=C/OC2(C)Oc3c(C)c(O)c4c(O)c(c5sc(N6CCN(C(=O)OCc7ccccc7)CC6)nc5c4c3C2=O)NC(=O)/C(C)=C\C=C\C(C)C(O)C(C)C(O)C(C)C(OC(C)=O)C1C` (stereo not given), the MIC (Haemophilus influenzae) was 0.125 µg/mL (≈ 0.131 µM), the MIC (Klebsiella pneumoniae) was greater than 128 µg/mL and the MIC [1] was 0.032 µg/mL (≈ 0.0334 µM). For the same compound, the MIC (Escherichia coli) was greater than 128 µg/mL, the MIC (Enterococcus faecalis) was 2 µg/mL (≈ 2.09 µM) and the MIC (Proteus vulgaris) was 64 µg/mL (≈ 66.9 µM). For the same compound, the MIC (Neisseria gonorrhoeae) was 0.125 µg/mL (≈ 0.131 µM), the MIC (Staphylococcus aureus [2]) was 0.063 µg/mL (≈ 0.0658 µM) and the MIC (Pseudomonas aeruginosa) was 32 µg/mL (≈ 33.4 µM). For the same compound, the MIC (Streptococcus pneumoniae) was 0.063 µg/mL (≈ 0.0658 µM), the MIC [3] was 0.5 µg/mL (≈ 0.522 µM) and the MIC (Streptococcus pyogenes [4]) was 0.125 µg/mL (≈ 0.131 µM).

`CCNc1nc2c(s1)c1c(O)c3c(O)c(C)c4c(c32)C(=O)C(C)(O/C=C/C(OC)C(C)C(OC(C)=O)C(C)C(O)C(C)C(O)C(C)/C=C/C=C(/C)C(=O)N1)O4` (stereo not given) showed an MIC (Haemophilus influenzae) of 0.125 µg/mL (≈ 0.16 µM), an MIC (Klebsiella pneumoniae) of 32 µg/mL (≈ 40.9 µM) and an MIC50 (Mycobacterium avium [5]) of 32 µg/mL (≈ 40.9 µM). The MIC [1] was 0.032 µg/mL (≈ 0.0409 µM), the ED50 (Streptococcus pyogenes [8]) was greater than 4 mg/kg and the MIC (Mycobacterium avium [6]) was 8 µg/mL (≈ 10.2 µM). For the same compound, the MIC (Escherichia coli) was 16 µg/mL (≈ 20.5 µM), the MIC (Enterococcus faecalis) was 1 µg/mL (≈ 1.28 µM) and the MIC (Proteus vulgaris) was 8 µg/mL (≈ 10.2 µM). The MIC90 (Mycobacterium avium [7]) was 64 µg/mL (≈ 81.8 µM), the MIC (Neisseria gonorrhoeae) was 0.125 µg/mL (≈ 0.16 µM) and the MIC (Staphylococcus aureus [2]) was 0.063 µg/mL (≈ 0.0806 µM). For the same compound, the MIC (Pseudomonas aeruginosa) was 4 µg/mL (≈ 5.12 µM), the MIC (Streptococcus pneumoniae) was 0.063 µg/mL (≈ 0.0806 µM) and the MIC [3] was 0.125 µg/mL (≈ 0.16 µM). It also gave an MIC (Streptococcus pyogenes [4]) of 0.063 µg/mL (≈ 0.0806 µM) and an MIC (Streptococcus pyogenes [9]) of 0.063 µg/mL (≈ 0.0806 µM).

`COC1/C=C/OC2(C)Oc3c(C)c(O)c4c(O)c(c5sc(N6CCN(c7ccc(Cl)cc7)CC6)nc5c4c3C2=O)NC(=O)/C(C)=C\C=C\C(C)C(O)C(C)C(O)C(C)C(OC(C)=O)C1C` (stereo not given) gave an MIC (Haemophilus influenzae) of 0.125 µg/mL (≈ 0.134 µM), an MIC (Klebsiella pneumoniae) greater than 128 µg/mL and an MIC [1] of 0.063 µg/mL (≈ 0.0675 µM). For the same compound, the MIC (Escherichia coli) was 8 µg/mL (≈ 8.57 µM), the MIC (Enterococcus faecalis) was 4 µg/mL (≈ 4.28 µM) and the MIC (Proteus vulgaris) was 64 µg/mL (≈ 68.6 µM). For the same compound, the MIC (Neisseria gonorrhoeae) was 0.25 µg/mL (≈ 0.268 µM), the MIC (Staphylococcus aureus [2]) was 0.063 µg/mL (≈ 0.0675 µM) and the MIC (Pseudomonas aeruginosa) was 128 µg/mL (≈ 137 µM). It also gave an MIC (Streptococcus pneumoniae) of 0.063 µg/mL (≈ 0.0675 µM), an MIC [3] of 1 µg/mL (≈ 1.07 µM) and an MIC (Streptococcus pyogenes [4]) of 0.125 µg/mL (≈ 0.134 µM).

In the case of `COC1/C=C/OC2(C)Oc3c(C)c(O)c4c(O)c(c5sc(N6CCN(C)CC6)nc5c4c3C2=O)NC(=O)/C(C)=C\C=C\C(C)C(O)C(C)C(O)C(C)C(O)C1C` (stereo not given), the MIC (Haemophilus influenzae) is reported as 0.125 µg/mL (≈ 0.157 µM), the MIC (Klebsiella pneumoniae) is reported as 16 µg/mL (≈ 20.1 µM) and the ED50 (Staphylococcus aureus [10]) is reported as 10 mg/kg. The MIC [1] was 0.125 µg/mL (≈ 0.157 µM), the MIC (Escherichia coli) was 8 µg/mL (≈ 10.1 µM) and the MIC (Enterococcus faecalis) was 1 µg/mL (≈ 1.26 µM). For the same compound, the MIC (Proteus vulgaris) was 8 µg/mL (≈ 10.1 µM), the MIC (Neisseria gonorrhoeae) was 1 µg/mL (≈ 1.26 µM) and the MIC (Staphylococcus aureus [2]) was 0.008 µg/mL (≈ 0.0101 µM). The MIC (Pseudomonas aeruginosa) was 16 µg/mL (≈ 20.1 µM), the MIC (Streptococcus pneumoniae) was 0.063 µg/mL (≈ 0.0792 µM) and the MIC [3] was 1 µg/mL (≈ 1.26 µM). For the same compound, the MIC (Streptococcus pyogenes [4]) was 0.063 µg/mL (≈ 0.0792 µM).
